Data published in ChEMBL document CHEMBL1122954, “Synthesis and antiallergic activity of some quinolinones and imidazoquinolinones” (1985).

Tests used:
Type in all cases: functional
Rattus norvegicus [1] = assay: Antiallergic activity determined by rat passive cutaneous anaphylaxis (PCA) assay when administered intraperitoneally at dose 60 mg/kg; conditions: route intraperitoneal
Rattus norvegicus [2] = assay: Antiallergic activity by rat passive cutaneous anaphylaxis (PCA) assay when administered perorally at dose 100 mg/kg; conditions: route oral
Rattus norvegicus [3] = assay: Percentage normal weight gain when dosed at 200 mg/kg on day one of the 2-week study in rat
How it was run: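 Male Sprague-Dawley rats, fasted 16 h, given a single oral dose in 0.1% Methocel; controls got vehicle. Groups of 8–10, weighed daily at about the same time over 2 weeks. Gain over the first 4 days compared with expected gain from standard growth charts for age and strain. Mean % of normal weight gain ± standard error.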

Row | Structure (SMILES) | Activity (Rattus norvegicus [1]) | Activity (Rattus norvegicus [2]) | Normal weight gain (Rattus norvegicus [3]) [%]
1 | O=CNc1cccc2c(O)cc(C(=O)O)nc12 | 91 | 16 | 
2 | CCOC(=O)c1cnc2c(NC=O)cccc2c1O | 67 | 76 | -26
3 | CCOC(=O)c1cn2c(C)nc3cccc(c1=O)c32 | 95 | 83 | -49
4 | COC(=O)c1cc(=O)c2cccc3ncn1c32 | 16 | 1 | 68
5 | CCOC(=O)c1cnc2c([N+](=O)[O-])cccc2c1O | 13 | -2 | 106
6 | CCOC(=O)c1cn2cnc3cccc(c1=O)c32 | 100 | 70 | -6
7 | CCOC(=O)c1cnc2c(N)cccc2c1O | 19 |  | 86
8 | CCOC(=O)c1cn2cnc3cc(C)cc(c1=O)c32 | 3 | 70 | 
9 | COC(=O)c1cc(O)c2cccc([N+](=O)[O-])c2n1 | 66 | 8 | 104
10 | COC(=O)c1cc(O)c2cccc(N)c2n1 | 10 | 3 | 100
11 | CCOC(=O)c1cnc2c(N)cc(C)cc2c1O | -2 |  | 
12 | CCO/C(C)=N/c1cccc2c(O)cc(C(=O)OC)nc12 | 24 |  | 
13 | O=C([O-])c1cc(=O)c2c(OCC(O)COc3cccc4oc(C(=O)[O-])cc(=O)c34)cccc2o1.[Na+].[Na+] [CROMOLYN SODIUM] | 100 | 2 | 
14 | O=CNc1cccc2c(O)c(C(=O)O)cnc12 | 62 | 0 | 
